Measurements reported in ChEMBL document CHEMBL3243931, “Dihydroretinoic acids and their derivatives. Synthesis and biological activity” (1977).
Calls of active or inactive are those of the source. The rule behind the calls is not given here.

What was measured:
[1] = tested on: Mus musculus; assay: Activity against chemically-induced skin papillomas in Swiss albino mouse assessed as change in total papilloma diameter at 10 mg/kg/day, ip administered five times per week for 2 weeks measured on day 14; type: functional; conditions: route intraperitoneal
[2] = tested on: Hamster; assay: Reversal of keratinized lesions in vitamin A deficient hamster tracheal organ culture assessed as cultures with keratin and keratohyaline granules at 10 nM after 7 days (reference value: 93%); type: functional, Cricetinae, Trachea
[3] = tested on: Hamster; assay: Reversal of keratinized lesions in vitamin A deficient hamster tracheal organ culture assessed as cultures with keratin and keratohyaline granules at 0.1 uM after 7 days (reference value: 93%); type: functional, Cricetinae, Trachea
[4] = tested on: Hamster; assay: Reversal of keratinized lesions in vitamin A deficient hamster tracheal organ culture assessed as cultures with keratin and keratohyaline granules at 1 nM after 7 days (reference value: 93%); type: functional, Cricetinae, Trachea
[5] = Increase in RNA content in mouse epidermal cells at 1 nM after 3 days; type: functional
Outline: (§1)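 Mouse skin epidermal cell cultures grown 3 days with retinoid added from Me2SO stock (final Me2SO ≤1.0%); controls received equivalent Me2SO and no retinoid. RNA measured; value is percentage increase over control cultures; 6–9 cultures per concentration.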

[6] = Increase in RNA content in mouse epidermal cells at 10 nM after 3 days; type: functional; outline: as §1
[7] = Increase in RNA content in mouse epidermal cells at 0.1 uM after 3 days; type: functional; outline: as §1
[8] = Increase in RNA content in mouse epidermal cells at 1 uM after 3 days; type: functional; outline: as §1
[9] = tested on: Mus musculus; assay: Activity against chemically-induced skin papillomas in Swiss albino mouse assessed as change in total papilloma diameter at 80 mg/kg/day, ip administered five times per week for 2 weeks measured on day 14; type: functional; conditions: route intraperitoneal
[10] = tested on: Hamster; assay: Reversal of keratinized lesions in vitamin A deficient hamster tracheal organ culture assessed as cultures with keratin and keratohyaline granules at 1 uM after 7 days (reference value: 93%); type: functional, Cricetinae, Trachea
[11] = tested on: Mus musculus; assay: Activity against chemically-induced skin papillomas in Swiss albino mouse assessed as change in total papilloma diameter at 160 mg/kg/day, ip administered five times per week for 2 weeks measured on day 14; type: functional; conditions: route intraperitoneal
[12] = species: Mus musculus; assay: Increase in DNA content in mouse epidermal cells; type: functional, cell-based
Outline: (§2)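 Mouse skin epidermal cell cultures with retinoid added to the medium from Me2SO stock (final Me2SO ≤1.0%); controls given equivalent Me2SO; increase in DNA or protein content measured relative to cultures without retinoid.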

[13] = species: Mus musculus; assay: Increase in protein content in mouse epidermal cells; type: functional, cell-based; outline: as §2
[14] = Increase in RNA content in mouse epidermal cells at 0.1 nM after 3 days; type: functional; outline: as §1
[15] = tested on: Mus musculus; assay: Activity against chemically-induced skin papillomas in Swiss albino mouse assessed as change in total papilloma diameter at 40 mg/kg/day, ip administered five times per week for 2 weeks measured on day 14; type: functional; conditions: route intraperitoneal

Row | SMILES | Activity [2] [%] | Cultures with keratinized lesions [3] [%] | Activity [5] [%] | Activity [6] [%] | Activity [7] [%] | Activity [8] [%] | Activity [9] [%] | further results
1 | CC(/C=C/C1C(C)CCCC1(C)C)=C\C=C\C(C)=C\C(=O)O (stereo not drawn) | 0 | 0 | – | – | – | – | – | Activity [1]: -9%; Activity [4]: 6%
2 | CCOC(=O)/C=C(C)/C=C/C=C(C)/C=C/C1=C(C)CCCC1(C)C | 0 | 0 | 23 | 57 | 102 | 123 | -47 | –
3 | COC(=O)/C=C(\C)CC/C=C(C)/C=C/c1c(C)cc(C)c(Cl)c1C | – | – | – | – | – | – | 29 | –
4 | COc1cc(C)c(CC/C(C)=C/C=C/C(C)=C/C(=O)O)c(C)c1C | 85 | 63 | – | – | – | – | -35 | Activity [10]: 0%
5 | CCOC(=O)CC(C)/C=C/C=C(C)/C=C/C1=C(C)CCCC1(C)C (stereo not drawn) | 83 | 12 | 12 | 12 | 13 | 69 | – | Activity [11]: -14%; Activity [12]: Active; Activity [13]: Active
6 | CC1=C(CC/C(C)=C/C=C/C(C)=C\C(=O)O)C(C)(C)CCC1 | – | – | – | – | – | – | -28 | –
7 | COC(=O)/C=C(C)/C=C/C=C(C)/C=C/C1=C(C)CCCC1(C)C [RETINOIC ACID METHYL ESTER] | 0 | 0 | 8 | 25 | 75 | 126 | – | –
8 | COc1cc(C)c(/C=C/C(C)=C/CC/C(C)=C/C(=O)O)c(C)c1C | 86 | 44 | – | – | – | – | -17 | Activity [11]: -66%; Activity [10]: 0%
9 | COc1cc(C)c(/C=C/C(C)=C/C=C/C(C)=C/C(=O)O)c(C)c1C [ACITRETIN] | 35 | 0 | – | – | – | – | – | Activity [1]: -43%; Activity [10]: 0%; Activity [4]: 100%
10 | COC(=O)/C=C(C)/C=C/C=C(\C)CCc1c(C)cc(N(C)C)cc1C | – | – | – | – | – | – | 20 | –
11 | COC(=O)/C=C(C)/C=C/C=C(\C)CCc1c(C)cc(OC)c(Cl)c1C | – | – | – | – | – | – | 1 | –
12 | CC1=C(/C=C/C(C)=C/C=C/C(C)=C/C(=O)O)C(C)(C)CCC1 [TRETINOIN] | 3 | 0 | 68 | 100 | – | – | – | Activity [14]: 19%; Activity [4]: 0%; Activity [15]: -55%
13 | CC1=C(CC/C(C)=C/C=C/C(C)=C/C(=O)O)C(C)(C)CCC1 | 25 | 0 | 1 | 82 | 115 | 106 | -33 | Activity [12]: Active; Activity [13]: Active
14 | COC(=O)/C=C(\C)CC/C=C(C)/C=C/c1c(C)cc(OC)c(Cl)c1C | – | – | – | – | – | – | 29 | –
15 | COC(=O)/C=C(\C)CC/C=C(C)/C=C/C1=C(C)CCCC1(C)C | 83 | 24 | 3 | 9 | 5 | 21 | -13 | Activity [12]: Active; Activity [13]: Active
16 | CC1=C(/C=C/C(C)C/C=C/C(C)=C/C(=O)O)C(C)(C)CCC1 (racemic) | 96 | 52 | 3 | 28 | 29 | 118 | – | Activity [12]: Active; Activity [13]: Active
